Source: PubChem (several laboratories)
SENP8 block-1: SENP8 protease inhibitors, primary screen, biochemical, luminescence | purified SENP8, Z-RLRGG-aminoluciferin cleavage | Sentrin-specific protease 8 (Homo sapiens), Q96LD8 | AID 2540, 2010 | inhibition, % at 10 µM | hit rate 1.2% among 330,000; in the data active = inhibition above about 50%
Target sequence (Q96LD8 whole entry, looked up): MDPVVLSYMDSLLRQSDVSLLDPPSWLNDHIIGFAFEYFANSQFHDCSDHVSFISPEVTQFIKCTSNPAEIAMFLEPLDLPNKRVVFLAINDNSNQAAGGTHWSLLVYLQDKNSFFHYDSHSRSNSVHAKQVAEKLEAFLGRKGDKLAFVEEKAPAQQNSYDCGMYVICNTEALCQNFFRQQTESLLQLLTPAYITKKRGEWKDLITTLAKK
SENP6 block: SENP6 protease inhibitors, primary screen, biochemical, luminescence, uHTS; Sentrin-specific protease 6 (Homo sapiens), Q9GZR1; Recombinant SENP6 catalytic domain, aminoluciferin luminescence; inhibition, % at 10 µM; hit rate 1.8% among 330,000; AID 2599, 2010;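 active = inhibition above about 50% at the single tested dose, limit read from the data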;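 also: plate controls were DMSO wells with enzyme for no effect and DMSO wells lacking enzyme for full effect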
HSP90 refold inh: HSP90 inhibitors, primary screen, cell lysate, luminescence; Rabbit reticulocyte lysate, luciferase refolding luminescence, 3 h; inhibition, % at 5.6 µM; hit rate 0.91% among 290,000; AID 1789, 2009;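 active = inhibition above the screen-wide mean plus 3 SD, computed separately per campaign, cut at about 16% in these data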;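 also: 0% = DMSO wells and 100% = 60 µM geldanamycin wells; inhibitors lower the luminescence because luciferase stays unfolded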
SENP1 FRET inh: human SENP1 catalytic domain inhibitors, primary screen, biochemical, FRET, uHTS | AID 624204, 2012 | inhibition, % at 10 µM | Sentrin-specific protease 1 (Homo sapiens), Q9P0U3 | recombinant SENP1 catalytic domain, CyPet-SUMO1-YPet FRET cleavage | hit rate 0.21% among 360,000;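 active = inhibition at least 30% at 10 µM, raw YFP signal under a set limit, fluorescence ratio 0.5 to 1.5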;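 also: 0% = enzyme with DMSO and 100% = no enzyme wells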
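material = recombinant human SENP1 catalytic domain, His6-tagged | quantity = 20 pM enzyme | reagent = 25 nM SUMO1 FRET substrate | compound dosing = 10 µM single point, 0.5% DMSO | timing = 50 min enzyme reaction, room temperature, light-protected | detection = FRET, CFP and YFP emission | control set = no-enzyme low, enzyme-DMSO high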
SENP7 inh: SENP7 protease inhibitors, primary screen, biochemical, luminescence, uHTS. hit rate 1.5% among 330,000. recombinant SENP7, Z-RLRGG-aminoluciferin luminescence, 40 min. Sentrin-specific protease 7 (Homo sapiens), Q9BQF6. inhibition, % at 5 µM;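 active = inhibition above about 50% at the single test dose, limit read from the data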;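 also: plate controls were DMSO with enzyme for no effect and no enzyme buffer wells for full effect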
SENP8 block-2: human SENP8 protease inhibitors, primary screen, biochemical, fluorescence, Nedd8 protein substrate, uHTS; inhibition, % at 20 µM; AID 602440, 2012; recombinant SENP8; hit rate 0.64% among 360,000; Sentrin-specific protease 8 (Homo sapiens), Q96LD8; in the data active = inhibition mostly above about 40%, no sharp cut-off; inactive = mostly below about 27%
SENP8 conf: SENP8 protease inhibitors, retest, confirmation, biochemical, luminescence, single concentration | inhibition, % at 12.5 µM | AID 488912, 2010 | Recombinant SENP8, Z-RLRGG-aminoluciferin luminescence, 60 min | shares compounds with SENP7 inh | hit rate 40% among 6,200;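 active = mean inhibition across replicates above about 50%, limit read from the data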
SENP6 confirm: SENP6 protease inhibitors, confirmation, biochemical, luminescence, single concentration. shares compounds with SENP7 inh. recombinant SENP6, Z-RLRGG-aminoluciferin luminescence. inhibition, % at 12.5 µM. hit rate 58% among 6,200. AID 488915, 2010
SENP7 conf: SENP7 protease inhibitors, retest, confirmation, biochemical, luminescence, single concentration | shares compounds with SENP7 inh | recombinant SENP7, Z-RLRGG-aminoluciferin luminescence, 40 min | inhibition, % at 12.5 µM | hit rate 69% among 6,200 | AID 488917, 2010
Casp3 SENP sel: caspase-3 protease inhibitors, confirmation, selectivity assay for SENP inhibitor project, biochemical, single concentration; shares compounds with SENP7 inh; purified caspase-3, Z-DEVD-aminoluciferin luminescence, 60 min; inhibition, % at 12.5 µM; hit rate 60% among 6,200; AID 488918, 2010;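 active = mean inhibition above about 50%, limit read from the data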;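 also: plate controls were enzyme with DMSO for no effect and wells without caspase-3 for full effect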
Target sequence (P42574 28-227 limits assumed): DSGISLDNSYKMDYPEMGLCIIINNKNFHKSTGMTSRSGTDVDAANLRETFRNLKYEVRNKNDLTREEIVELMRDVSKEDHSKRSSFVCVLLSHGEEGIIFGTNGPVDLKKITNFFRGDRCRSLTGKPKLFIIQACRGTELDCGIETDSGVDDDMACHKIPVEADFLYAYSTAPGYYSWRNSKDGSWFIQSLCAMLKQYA
Luc interf: luminescence interference (SENP counter-screen); AID 488919; inhibition, % at 12.5 µM; hit rate 39% among 6,200; Pre-incubated SENP8/Z-RLRGG-aminoluciferin, luciferase luminescence interference; shares compounds with SENP7 inh;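 active = mean inhibition above about 50% when retested at one dose, limit read from the data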;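 also: plate controls were DMSO wells with completed reaction for no effect and substrate without enzyme for full effect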
Starred values were filed as active, the others as inactive. The list is not random: actives were taken first. Their share in the collection is about 2.9%.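 The calls were made as follows, unless noted: active = mean inhibition above about 50% in the one-dose retest (limit read from the data); inactive = the rest.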

Screening COCC(C)NC(=O)c1noc2c1CCc1cc(OC)ccc1-2 (stereo not drawn) returned SENP8 block-1 12, SENP6 block 53*, HSP90 refold inh 3, SENP1 FRET inh -1, SENP7 inh 52*, SENP8 block-2 2, SENP8 conf 36, SENP6 confirm 14, SENP7 conf 74*, Casp3 SENP sel 73* and Luc interf 60*.
`COc1ccc(NC(=O)c2ccc(Cn3cc(Cl)cn3)cc2)cc1` gave SENP8 block-1 -4, SENP6 block -8, HSP90 refold inh -2, SENP1 FRET inh 0, SENP7 inh -2 and SENP8 block-2 6.
Cc1ccc2nc(/C=C/c3cccc(F)c3)ccc2c1 was read as SENP8 block-1 30, SENP6 block 50*, HSP90 refold inh -3, SENP1 FRET inh 0, SENP7 inh 23, SENP8 block-2 -300, SENP8 conf 8, SENP6 confirm 8, SENP7 conf 56*, Casp3 SENP sel 16 and Luc interf 59*.
Screening Cc1cccc(N=Nc2c(C)c(C#N)c(O)[nH]c2=O)c1 returned SENP8 block-1 37, SENP6 block 18, HSP90 refold inh 2, SENP1 FRET inh 16, SENP7 inh 47 and SENP8 block-2 24.
C(=C\c1nnc(-c2cccs2)o1)/c1ccccc1 was read as SENP8 block-1 74*, SENP6 block 81*, HSP90 refold inh 9, SENP1 FRET inh 0, SENP7 inh 3, SENP8 block-2 -275, SENP8 conf 15, SENP6 confirm 61*, SENP7 conf 88*, Casp3 SENP sel 65* and Luc interf 34.
COCC(=O)N1C[C@H](C)[C@H](OC)CN(C)C(=O)c2cc(NC(=O)Nc3cccc(F)c3)ccc2OC[C@@H]1C was read as SENP1 FRET inh 4 and SENP8 block-2 17.
Clc1ccccc1/C=C/c1nc(-c2cccnc2)no1 was read as SENP8 block-1 69*, SENP6 block 88*, HSP90 refold inh 14, SENP1 FRET inh 2, SENP7 inh 77*, SENP8 block-2 6, SENP8 conf 56*, SENP6 confirm 68*, SENP7 conf 89*, Casp3 SENP sel 56* and Luc interf 12.
Cc1ccsc1C(=O)OCC(=O)Nc1sccc1C(N)=O was read as SENP8 block-1 48, SENP6 block 38, HSP90 refold inh -3, SENP1 FRET inh -7, SENP7 inh 67*, SENP8 block-2 -1, SENP8 conf 56*, SENP6 confirm 58*, SENP7 conf 79*, Casp3 SENP sel 67* and Luc interf 24.
